{
  "source": "ChEMBL document CHEMBL1128527",
  "about": "“Modification of receptor selectivity and functional activity in cholecystokinin peptoid ligands” (J Med Chem, 1995)",
  "key": {"[1]": {"target": "T1, Gastrin/cholecystokinin type B receptor (Homo sapiens, UniProt P32239)", "T1 sequence (P32239 whole entry)": "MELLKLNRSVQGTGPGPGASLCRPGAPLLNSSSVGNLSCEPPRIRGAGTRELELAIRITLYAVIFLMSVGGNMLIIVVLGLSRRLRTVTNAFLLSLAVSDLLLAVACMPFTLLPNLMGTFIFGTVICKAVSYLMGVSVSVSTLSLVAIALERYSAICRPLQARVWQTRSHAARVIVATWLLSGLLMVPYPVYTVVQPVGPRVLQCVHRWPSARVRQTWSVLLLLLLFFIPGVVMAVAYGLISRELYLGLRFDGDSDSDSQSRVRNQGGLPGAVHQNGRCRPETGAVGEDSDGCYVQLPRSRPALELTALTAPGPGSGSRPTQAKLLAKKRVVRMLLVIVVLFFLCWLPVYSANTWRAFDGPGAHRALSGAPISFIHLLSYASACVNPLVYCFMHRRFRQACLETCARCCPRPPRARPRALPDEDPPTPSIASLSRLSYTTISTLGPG", "assay": "Compound was evaluated for the [Ca2+] mobilization innstably transfected CHO-K1 cell lines expressing human Cholecystokinin type B receptor", "type": "cell-based"}, "[2]": {"target": "T2, Cholecystokinin receptor type A (Homo sapiens, UniProt P32238)", "T2 sequence (P32238 whole entry)": "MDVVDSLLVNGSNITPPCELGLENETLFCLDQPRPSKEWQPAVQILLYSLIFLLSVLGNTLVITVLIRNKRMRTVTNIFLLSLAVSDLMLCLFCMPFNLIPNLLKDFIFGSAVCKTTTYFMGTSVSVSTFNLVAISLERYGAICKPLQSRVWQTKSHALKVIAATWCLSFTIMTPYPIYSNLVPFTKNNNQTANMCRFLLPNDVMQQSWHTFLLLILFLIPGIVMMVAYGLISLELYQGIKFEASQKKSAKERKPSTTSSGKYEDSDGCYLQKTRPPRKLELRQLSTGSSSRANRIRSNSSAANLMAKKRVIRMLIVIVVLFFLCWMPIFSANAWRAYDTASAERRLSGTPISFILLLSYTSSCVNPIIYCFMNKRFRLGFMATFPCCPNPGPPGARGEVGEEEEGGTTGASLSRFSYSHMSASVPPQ", "assay": "In vitro displacement of [125I]BH-CCK-8 from cDNA of human Cholecystokinin type A receptor expressed in CHO-K1 cells", "type": "cell-based"}, "Cavia porcellus [3]": {"species_on_record": "Cavia porcellus", "assay": "In vitro concentration required to induce contraction of isolated GPGB", "type": "functional", "outline": "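Isolated guinea pig gallbladder contraction. pEC50 (−log EC50 ± SD) assayed in triplicate.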"}, "Cavia porcellus [4]": {"species_on_record": "Cavia porcellus", "assay": "The compound was evaluated for contraction as % of CCK-8 maximum against Cholecystokinin type A receptor in guinea pig gallbladder"}, "[5]": {"target": "T3, Gastrin/cholecystokinin type B receptor (Homo sapiens) (UniProt P32239)", "T3 sequence (whole entry)": "T1 sequence (P32239 whole entry)"}, "Rattus norvegicus [6]": {"test_system": "Rattus norvegicus", "assay": "Compound was evaluated for the dose(ip) required to achieve half-maximal inhibition of feeding at 30 min in rats.", "type": "functional", "conditions": "0.5 h", "outline": "(§1)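 Male Long-Evans rats (225–300 g) conditioned 2 weeks to a liquid diet. Animals fasted 100 min, then given test compound ip in propylene glycol (1 mL/kg) followed at once by an oral saline preload (8 mL/kg). Diet offered 20 min later and intake measured at 30 min. ED50 is the dose giving half-maximal inhibition; 8–10 rats per dose, normalized to each rat's pretreatment-day response.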"}, "[7]": {"target": "T2, Cholecystokinin receptor type A", "assay": "Compound was evaluated for the [Ca2+] mobilization innstably transfected CHO-K1 cell lines expressing human Cholecystokinin type A receptor", "type": "cell-based"}, "[8]": {"target": "T1, Gastrin/cholecystokinin type B receptor"}, "Rattus norvegicus [9]": {"test_system": "Rattus norvegicus", "assay": "Compound was evaluated for the maximal reduction in feeding achieved at 1 uM/kg dose(ip)", "type": "functional", "outline": "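Conditioned male Long-Evans rats fasted 100 min, dosed ip at 1 μmol/kg in propylene glycol (1 mL/kg), then given an oral saline preload (0.9%, 8 mL/kg). Liquid diet offered 20 min later. Maximal reduction of feeding is the mean of 8–10 animals, normalized to the vehicle pretreatment-day intake.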"}, "Rattus norvegicus [10]": {"test_system": "Rattus norvegicus", "assay": "The compound was evaluated for the maximal reduction in feeding achieved at 1 uM/kg dose(ip)", "type": "functional", "conditions": "in the assay text read “0.5 umol/kg” for “1 uM/kg”"}, "Cavia porcellus [11]": {"species_on_record": "Cavia porcellus", "assay": "mCCK-8 contraction induced by 30 uM in vitro, normalized to CCK-8 (1 uM)", "type": "functional", "outline": "(§2)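 Isolated guinea pig gallbladder. Contraction produced by test compound at 30 μM is expressed relative to CCK-8 (1 μM).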"}, "Rattus norvegicus [12]": {"test_system": "Rattus norvegicus", "assay": "The compound was evaluated for the dose(ip) required to achieve half-maximal inhibition of feeding at 30 min in rats", "type": "functional", "conditions": "0.5 h", "outline": "as §1"}, "[13]": {"target": "T4, Cholecystokinin receptor type A (Cavia porcellus) (UniProt Q63931)", "T4 sequence (whole entry)": "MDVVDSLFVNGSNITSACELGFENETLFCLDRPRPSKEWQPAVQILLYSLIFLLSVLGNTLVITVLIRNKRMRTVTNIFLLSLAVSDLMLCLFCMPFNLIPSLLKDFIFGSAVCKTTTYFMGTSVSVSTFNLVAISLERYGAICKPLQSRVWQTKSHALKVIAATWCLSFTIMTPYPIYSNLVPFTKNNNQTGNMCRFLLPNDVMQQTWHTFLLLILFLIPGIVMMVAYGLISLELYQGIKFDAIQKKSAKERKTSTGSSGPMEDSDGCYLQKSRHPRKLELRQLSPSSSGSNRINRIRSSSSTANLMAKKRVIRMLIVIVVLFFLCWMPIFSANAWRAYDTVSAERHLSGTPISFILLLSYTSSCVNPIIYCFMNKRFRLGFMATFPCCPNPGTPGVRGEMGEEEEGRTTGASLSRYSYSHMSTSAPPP", "assay": "The compound was evaluated for the contraction as % of CCK-8 maximum against Cholecystokinin type A receptor in guinea pig gallbladder"}, "Rattus norvegicus [14]": {"test_system": "Rattus norvegicus", "assay": "Compound was evaluated for the dose(ip) required to achieve half-maximal inhibition of feeding at 30 min in rats", "type": "functional", "conditions": "0.5 h", "outline": "as §1"}, "Cavia porcellus [15]": {"species_on_record": "Cavia porcellus", "assay": "mCCK-8 contraction induced by 30 uM in vitro, normalized to CCK-8 (1 uM); IA = 'inactive'", "type": "functional", "outline": "as §2"}, "Cavia porcellus [16]": {"species_on_record": "Cavia porcellus", "assay": "The compound was evaluated for the pKB, single dose pA2 against Cholecystokinin type A receptor in guinea pig gallbladder", "type": "functional", "outline": "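Isolated guinea pig gallbladder. Antagonism against CCK-8 is expressed as pKB, a single-dose pA2.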"}, "Cavia porcellus [17]": {"species_on_record": "Cavia porcellus", "assay": "mCCK-8 contraction induced by 30 uM in vitro, normalized to CCK-8 (1 uM); IA ='inactive'", "type": "functional", "outline": "as §2"}},
  "note": "Calls of active or inactive are those of the source. The calls are words filed in the database; no cut-off is given here. Numbered stars: 1 amine (or outer) side, 2 acyl side, 3 side chain; on linkers, the order of the positions; unused ones are H or OH. Square brackets hold non-standard residues; d marks the D form. Side chains are listed from the residue outwards. Peptide text beside a SMILES is read from it. * marks the point of attachment. NMeF = CN[C@@H](Cc1ccccc1)C(=O)O; NH(2-Me-phenyl) = Cc1ccccc1N*; CO = O=C([*:1])[*:2]",
  "data": [
    {"smiles": "Cc1ccccc1NC(=O)NCCCC[C@H](CNC(=O)[C@@](C)(Cc1c[nH]c2ccccc12)NC(=O)OC1C2CC3CC(C2)CC1C3)NC(=O)CCC(=O)O", "note": "(stereo not given in full)", "values": [
      {"measurement": "EC50", "setting": "[1]", "result": 2.51, "unit": "µM"},
      {"measurement": "IC50", "setting": "[2]", "result": 0.012, "unit": "µM"},
      {"measurement": "EC50", "setting": "Cavia porcellus [3]", "result": 0.0275, "unit": "µM"},
      {"measurement": "contraction, % of CCK-8 max", "setting": "Cavia porcellus [4]", "result": 72, "unit": "%"},
      {"measurement": "pKB", "setting": "[5]", "result": 7.7},
      {"measurement": "ED50", "setting": "Rattus norvegicus [6]", "result": 0.03, "unit": "µmol/kg"},
      {"measurement": "EC50", "setting": "[7]", "result": 0.00316, "unit": "µM"},
      {"measurement": "IC50", "setting": "[8]", "result": 0.02, "unit": "µM"},
      {"measurement": "Max inhibition", "setting": "Rattus norvegicus [9]", "result": 59, "unit": "%"}
    ]},
    {"smiles": "CSCC[C@H](NC(=O)[C@H](Cc1ccc(OS(=O)(=O)O)cc1)NC(=O)[C@@H](N)CC(=O)O)C(=O)NCC(=O)N[C@@H](Cc1c[nH]c2ccccc12)C(=O)N[C@@H](CCSC)C(=O)N[C@@H](CC(=O)O)C(=O)N[C@@H](Cc1ccccc1)C(N)=O", "note": "[SINCALIDE]", "values": [
      {"measurement": "max inhibition", "setting": "Rattus norvegicus [10]", "result": 95, "unit": "%"},
      {"measurement": "Activity", "setting": "Cavia porcellus [11]", "result": 100, "unit": "%"},
      {"measurement": "ED50", "setting": "Rattus norvegicus [12]", "result": 0.027, "unit": "µmol/kg"}
    ]},
    {"smiles": "C[C@](Cc1c[nH]c2ccccc12)(NC(=O)OC1[C@H]2C[C@@H]3C[C@@H](C[C@H]1C3)C2)C(=O)NC[C@H](NC(=O)CCC(=O)O)c1ccccc1", "note": "(stereo not given in full) [CI-988]", "values": [
      {"measurement": "Activity", "setting": "Cavia porcellus [11]", "result": 24, "unit": "%"}
    ]},
    {"smiles": "Cc1ccccc1NC(=O)NCCCC[C@H](CNC(=O)[C@](C)(Cc1c[nH]c2ccccc12)NC(=O)OC1C2CC3CC(C2)CC1C3)NC(=O)CCC(=O)O", "note": "(stereo not given in full)", "values": [
      {"measurement": "IC50", "setting": "[2]", "result": 0.229, "unit": "µM"},
      {"measurement": "EC50", "setting": "Cavia porcellus [3]", "result": 0.832, "unit": "µM"},
      {"measurement": "contraction, % of CCK-8 max", "setting": "Cavia porcellus [4]", "result": 83, "unit": "%"},
      {"measurement": "IC50", "setting": "[8]", "result": 0.178, "unit": "µM"}
    ]},
    {"smiles": "CC(=O)N[C@@H](Cc1c[nH]c2ccccc12)C(=O)N[C@@H](CCCCNC(=O)Nc1ccccc1C)C(=O)N[C@@H](CC(=O)O)C(=O)N(C)[C@@H](Cc1ccccc1)C(N)=O", "note": "(Ac-WK([CO-NH(2-Me-phenyl)])D[NMeF]-NH2)", "values": [
      {"measurement": "IC50", "setting": "[2]", "result": 0.02, "unit": "µM"},
      {"measurement": "EC50", "setting": "Cavia porcellus [3]", "result": 0.00158, "unit": "µM"},
      {"measurement": "contraction, % of CCK-8 max", "setting": "[13]", "result": 105, "unit": "%"},
      {"measurement": "EC50", "setting": "[7]", "result": 0.00398, "unit": "µM"},
      {"measurement": "ED50", "setting": "Rattus norvegicus [14]", "result": 0.01, "unit": "µmol/kg"},
      {"measurement": "max inhibition", "setting": "Rattus norvegicus [9]", "result": 67, "unit": "%"}
    ]},
    {"smiles": "Cc1ccccc1NC(=O)NCCCC[C@@H](CNC(=O)CCC(=O)O)NC(=O)[C@@](C)(Cc1c[nH]c2ccccc12)NC(=O)OC1C2CC3CC(C2)CC1C3", "note": "(stereo not given in full)", "values": [
      {"measurement": "IC50", "setting": "[2]", "result": 0.0603, "unit": "µM"},
      {"measurement": "Activity", "setting": "Cavia porcellus [15]", "result": "inactive"},
      {"measurement": "IC50", "setting": "[8]", "result": 0.224, "unit": "µM"},
      {"measurement": "pKB", "setting": "Cavia porcellus [16]", "result": 7}
    ]},
    {"smiles": "Cc1ccccc1NC(=O)NCCCC[C@@H](CNC(=O)CCC(=O)O)NC(=O)[C@](C)(Cc1c[nH]c2ccccc12)NC(=O)OC1C2CC3CC(C2)CC1C3", "note": "(stereo not given in full)", "values": [
      {"measurement": "IC50", "setting": "[2]", "result": 0.724, "unit": "µM"},
      {"measurement": "Activity", "setting": "Cavia porcellus [17]", "result": "inactive"},
      {"measurement": "IC50", "setting": "[8]", "result": 7.08, "unit": "µM"}
    ]}
  ]
}
